# Source: PubChem BioAssay (several laboratories)
# Jurkat viability = reduces viability or proliferation of Jurkat cells. Jurkat E6.1 viability, ATP luminescence, 48 h. 56,000 compounds, 1.2% hits. inhibition, % at 4 µM. AID 463;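 active = inhibition above the mean inhibition of all tested compounds plus 3 SD, cut at about 28% in these data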
# RORA act = activators of human nuclear receptor RORA. P35398. CHO-K1 Gal4-RORA LBD luciferase reporter, luminescence; percent increase over mock-subtracted basal signal. activation, % at 10 µM. 65,000 compounds, 1.5% hits. AID 560;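 active = activation above the mean of all tested compounds plus 3 SD, cut at about 49% in these data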
# HEK293 NFkB inh = inhibitors of the PMA/ionomycin-induced NF-kB reporter in HEK293 cells; HEK-293 NF-kB luciferase reporter, luminescence; inhibition, % at 3 µM; 62,000 compounds, 0.21% hits; AID 465;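 active = inhibition above the mean of all tested compounds plus 3 SD, cut at about 40% in these data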
#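 Signal: luciferase luminescence; Material: HEK-293 cells with stable firefly luciferase reporter driven by four HIV NF-kB elements; Probe or stimulus: PMA with ionomycin; Replication: tested once; Times: 1 h compound pretreatment, then 16 h stimulation at 37 °C, 5% CO2; Benchmarks: DMSO and 10 µM reference inhibitor; Evaluation: per-plate % inhibition versus controls.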
# SF-1 act = activators of human nuclear receptor SF-1. CHO-K1 Gal4-SF-1 LBD luciferase reporter; % increase over DMSO SF-1-specific signal. 65,000 compounds, 1.9% hits. Q13285. activation, % at 10 µM;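 active = activation above the mean activation of all tested compounds plus 3 SD, cut at about 50% in these data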
# Target sequence (Q13285 whole entry, looked up, the tested form may be a part): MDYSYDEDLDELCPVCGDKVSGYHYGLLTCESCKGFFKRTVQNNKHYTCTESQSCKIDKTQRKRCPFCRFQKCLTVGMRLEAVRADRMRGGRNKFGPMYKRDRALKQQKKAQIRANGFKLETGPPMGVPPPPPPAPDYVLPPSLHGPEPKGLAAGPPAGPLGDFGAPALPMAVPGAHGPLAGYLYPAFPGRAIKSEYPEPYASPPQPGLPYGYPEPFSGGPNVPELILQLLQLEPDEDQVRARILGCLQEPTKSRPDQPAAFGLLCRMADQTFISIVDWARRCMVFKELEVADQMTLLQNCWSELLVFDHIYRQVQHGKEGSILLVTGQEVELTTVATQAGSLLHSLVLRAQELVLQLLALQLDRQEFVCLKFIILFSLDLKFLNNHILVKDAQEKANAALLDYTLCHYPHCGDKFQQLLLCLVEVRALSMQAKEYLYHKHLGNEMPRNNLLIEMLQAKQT
#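 Compound – one dose, 10 µM compound, 1% DMSO · Test system – transient Gal4-SF-1 LBD reporter, CHO-K1 · Input – 4,000 cells in each well · Read-out basis – percent activation relative to DMSO median and mock-transfected background · Replicates – single measurement per compound · Technique – steady-glow luciferase luminescence, read after 15 min reagent incubation · Timing – 20 h compound treatment, 37 °C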
# MT1-MMP txn act = MT1-MMP promoter transcription activation | 86,000 compounds, 0.16% hits | activation factor at 10 µM | AID 750 | HT1080 MT1-MMP promoter luciferase reporter, luminescence, overnight; active compounds read high;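 active = activation factor of at least 2 for MT1-MMP transcription at 10 µM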
# Numbers stand for hits; – = inactive; · = not tested or not shown. The list is not random: actives were taken first. Their share in the collection is about 2.8%.
SMILES,Jurkat viability,RORA act,HEK293 NFkB inh,SF-1 act,MT1-MMP txn act
O=C(COc1ccccc1)n1nc(-c2ccc(Cl)cc2)nc1NCc1ccco1,–,60,–,–,–
CCOC(=O)c1[nH]c2ccc(OC)cc2c1C,·,–,·,59,–
COc1ccc(C(O)c2nc3ccccc3n2C)cc1OC (centres undefined),53.8,–,–,–,–
CCN(Cc1ccncc1)S(=O)(=O)c1ccc(C(C)=O)cc1,30,–,–,–,–
COc1cccc(NC2c3ccccc3C(=O)N2Cc2ccco2)c1 (centres undefined),–,–,–,–,–
CC(C)CCNC(=O)NC(=O)COC(=O)C1=COCCO1,–,–,–,–,–
CCCCc1ccc(NC(=O)C2CCCO2)cc1 (centres undefined),–,76,–,–,–
CCOc1cc(C2CC(=O)NC3=C2C(=O)C(C(=O)OC)C(C)C3)cc(Cl)c1O (centres undefined),–,–,–,–,–
Cc1ccc(NC(=O)c2cc3nc(C)cc(C)n3n2)cc1,·,·,·,·,–
CN1CCC(N(C)C(=O)c2ccccc2Nc2ccc(SC(F)F)cc2)CC1,–,–,–,–,–
O=C(OCc1ccccc1)Oc1cncc(C(=O)O)c1,–,–,–,–,–
CCN1C(=O)C(CC(=O)N2CCN(C(c3ccccc3)c3ccccc3)CC2)N(CC)C1=O (centres undefined),–,–,–,–,–
CCCNC(=O)c1cc(-c2ccc(Br)cc2)on1,–,–,–,57.8,–
CCCCCN=Cc1c(C)[nH]n(-c2nc3ccccc3s2)c1=O,56,–,–,–,·
CCN(CC)S(=O)(=O)c1ccc(C(=O)NCc2ccc(C)cc2)cc1,·,·,·,·,–
COc1ccc(-c2nnc3sc(-c4c(OC)cccc4OC)nn23)cc1,·,–,·,–,–
CC(=O)Nc1cccc(NC(=O)c2cc3ccccc3o2)c1,–,–,–,87.2,–
Oc1c(CN2CCOCC2)cc(COCc2ccccc2)c2cccnc12,54,·,–,–,–
c1ccc(-c2n[nH]c(-c3ccccn3)n2)nc1,–,–,–,78,–
C/C(N)=C(/C#N)C(=O)CSc1nnc(Nc2cccc(C)c2C)s1,–,–,–,58,–
CCOC(=O)c1cnn2c(C)cc(-c3ccc(F)cc3)nc12,–,67.7,–,–,–
COC(=O)c1c(NC(=O)CCCC(=O)O)sc2c1CCC2,·,·,·,·,2.1
COc1ccc(-c2nnc(SCC(=O)c3cccs3)o2)cc1,·,50,–,–,–
CC(=O)Nc1ccccc1OCC(=O)c1cc(C)n(Cc2cccs2)c1C,100,–,55,–,–
CCOC(=O)C1=C(C)Nc2nc(C)nn2C1c1cc(OC)ccc1OC (centres undefined),–,–,–,–,–
SMILES,Jurkat viability,RORA act,HEK293 NFkB inh,SF-1 act,MT1-MMP txn act
COc1ccc2c(c1OC)C(=O)N(c1cccc(C)c1)C2,–,–,–,–,–
COCCNc1nc2c(c(=O)n(C)c(=O)n2C)n1Cc1cccc(C)c1,28.0,–,–,–,–
CSc1nnc2c3ccccc3n(Cc3ccccc3)c2n1,–,–,–,–,–
Cc1nn(-c2nc3ccccc3s2)c(C)c1Oc1ccccc1O,28.3,66.2,–,57.7,–
CCOc1ccc2nc(N3CCC(C(=O)Nc4nnc(CC)s4)CC3)sc2c1,–,–,–,67,–
CC(C)C1Cc2c(sc3c2c(=O)n(Cc2ccccc2)c2nncn32)CO1 (centres undefined),·,–,·,–,–
CC1(C)CC(=O)C(C=Nc2ccc(O)cc2)=C(O)C1,–,–,–,51.4,–
Cc1cccc(Cn2c(NCCO)nc3c2c(=O)n(C)c(=O)n3C)c1,89.4,–,–,–,–
Cc1ccc(-c2nn(CC(=O)Nc3cccnc3)c(=O)c3ccccc23)cc1,·,·,·,·,–
COc1ccc(-c2nnc(SCC(=O)c3cc(C)n(Cc4cccs4)c3C)o2)cc1,–,–,–,–,–
CCCCOC(=O)CCc1c(C)[nH]c(=O)c(C#N)c1C,–,–,–,–,–
COc1ccc(C2N(S(=O)(=O)c3ccccc3)CCN2S(=O)(=O)c2ccc(C)cc2)cc1 (centres undefined),·,·,·,·,–
COc1cc(C(=O)N2CCN(c3ccc(C)cc3C)CC2)cc(OC)c1OC,90.8,64.0,–,–,·
CCCCSc1nc2ccccc2n1CC(=O)O,·,·,·,·,–
c1ccc(-n2cccc2CNC2CCCCC2)cc1,–,–,–,–,–
CCOC(=O)c1ccc(NC(=O)C2CCCO2)cc1 (centres undefined),–,–,–,64,–
Cc1ccc(CNC(=O)Nc2ccccc2)cc1,–,–,–,–,–
